Measurements collected from several papers.
Protocols differ between the studies behind these lines.
Effect on: cell growth or viability

SMILES	cell line	assay	conditions	IC50
CCSC(=O)c1ncn2c(=O)n(C)nnc12	U-87 MG	resazurin	7 days	64000 nM
COc1ccc(Br)cc1/C=C/C(=O)c1ccc(NC(C)=O)cc1	MEF	MTT	72 h	1000 nM
CC1=C(O)C(=O)C=C2C1=CC=C1[C@@]2(C)CC[C@@]2(C)[C@@H]3C[C@](C)(C(=O)OCCCN4C(=O)C5C=CC=CC5C4=O)CC[C@]3(C)CC[C@]12C (stereo partly drawn)	AGS	MTT	48 h	370 nM
C=CC(=O)Nc1cc(Nc2nccc(-c3cn(C4CC4)c4ccccc34)n2)c(OC)cc1N(C)CCN(C)C	PC-9	ATP luminescence	72 h	4.1 nM
CCN1C(=O)N(c2c(F)c(OC)cc(OC)c2F)Cc2cnc3[nH]c(CN4CCOCC4)cc3c21	JMSU-1	ATP luminescence	96 h	8.79 nM
CC1=C(O)C(=O)C=C2C1=CC=C1[C@@]2(C)CC[C@@]2(C)[C@@H]3C[C@](C)(C(=O)OCCCCCCCCO)CC[C@]3(C)CC[C@]12C	AGS	MTT	48 h	420 nM
COc1cccc2c1C(=O)c1c(O)c3c(c(O)c1C2=O)C[C@@](O)(C(=O)CO)C[C@@H]3O[C@H]1C[C@H](N)[C@H](O)[C@H](C)O1	ChaGo-K-1	MTT	48 h	0.65 µg/mL
CC1=C(O)C(=O)C=C2C1=CC=C1[C@@]2(C)CC[C@@]2(C)[C@@H]3C[C@](C)(C(=O)OCCCn4ccc5ccccc54)CC[C@]3(C)CC[C@]12C	AGS	MTT	48 h	2100 nM
O=C1NCCc2[nH]c(-c3ccncc3)cc21	EKVX			> 10000 nM
CC1=C(O)C(=O)C=C2C1=CC=C1[C@@]2(C)CC[C@@]2(C)[C@@H]3C[C@](C)(C(=O)OCCCCO)CC[C@]3(C)CC[C@]12C	AGS	MTT	48 h	350 nM
Cc1cccc(-n2ncc(Br)c(Br)c2=O)c1	PC-9	resazurin	96 h	860 nM
CC1=C(O)C(=O)C=C2C1=CC=C1[C@@]2(C)CC[C@@]2(C)[C@@H]3C[C@](C)(C(=O)OCCCCCCCO)CC[C@]3(C)CC[C@]12C	AGS	MTT	48 h	410 nM
CCCCN(CCCC)C(=O)c1ncn2c(=O)n(C)nnc12	U-87 MG	resazurin	7 days	27000 nM
COc1c(C)c(OC)c2c(c1C)OC(c1ccccc1)CC2=O (stereo not drawn)	KKU-M213	SRB	72 h	> 50000 nM
COc1cc(/C=C2\SC(=O)NC2=O)ccc1OCc1ccc(Cl)cc1Cl	MEF	MTT	72 h	8600 nM
COc1cccc2c1C(=O)c1c(O)c3c(c(O)c1C2=O)C[C@@](O)(C(=O)CO)C[C@@H]3O[C@H]1C[C@H](N)[C@H](O)[C@H](C)O1	AGS	MTT	24 h	< 625 nM
C=C(C)C(=O)Nc1ccc(-c2c(-c3ccc(Oc4nccc(C)n4)c(F)c3)c3c(N)ncnc3n2C)cc1	JMSU-1	ATP luminescence	96 h	1060 nM
CC(=O)Nc1nc(C)c(-c2csc(Nc3ccccc3)n2)s1	MEF	MTT	72 h	21400 nM
COc1ccc(C2=N[C@@H](c3ccc(Cl)cc3)[C@@H](c3ccc(Cl)cc3)N2C(=O)N2CCNC(=O)C2)c(OC(C)C)c1	DU-4475	MTS	48 h	4000 nM
CC(=O)OCCOC(=O)[C@]1(C)CC[C@]2(C)CC[C@]3(C)C4=CC=C5C(=CC(=O)C(O)=C5C)[C@]4(C)CC[C@@]3(C)[C@@H]2C1	AGS	MTT	48 h	430 nM
O=c1[nH]cc(S(=O)(=O)Nc2cccc(-c3nnc(-c4cccc(Cl)c4)o3)c2)c(=O)[nH]1	PC-9	MTT	24 h	1100 nM
